Results as given in ChEMBL document CHEMBL3856239, “Synthesis and Antiobesity Properties of 6-(4-Chlorophenyl)-3-(4-((3,3-difluoro-1-hydroxycyclobutyl)methoxy)-3-methoxyphenyl)thieno[3,2-d]pyrimidin-4(3H)-one (BMS-814580): A Highly Efficacious Melanin Concentrating Hormone Receptor 1 (MCHR1) Inhibitor” (J Med Chem, 2016).

Key:
[1] = Cardiotoxicity in anesthetized rabbit assessed as prolongation of QRS intervals up to plasma concentration of 38 uM; type: toxicity, Oryctolagus cuniculus
Method in brief: (§1)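 Anesthetized rabbits given compound to plasma concentrations up to 38 µM; QT and QRS duration, mean arterial blood pressure and heart rate recorded.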

[2] = Cardiotoxicity in anesthetized rabbit assessed as effect on mean arterial blood pressure; type: toxicity, tissue-based, Oryctolagus cuniculus; method in brief: as §1
Homo sapiens = species: Homo sapiens; assay: Inhibition of sodium channel (unknown origin) at 10 uM and 4 Hz
[3] = Clearance in dog at 1 mg/kg, iv; type: ADME, organism-based, Canis lupus familiaris; conditions: in vivo
Method in brief: (§2)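 Rats, dogs and cynomolgus monkeys, n = 3: parent 1 mg/kg i.v. in PEG400:DMAC:water (70:5:25), or phosphate prodrug 10 mg/kg oral in Methocel:Tween80:water (0.5:0.1:99.4); plasma parent compound, Cmax, Tmax, AUC0-∞, half-life, clearance, Vss and bioavailability derived.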

[4] = Solubility of the compound in phosphate buffer at pH 6.4; type: physicochemical
Method in brief: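 Solubility of parent compounds and prodrugs measured in 50 mM phosphate buffer, pH 6.4.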

Rattus norvegicus = assay: Antiobesity activity in pair-fed DIO Sprague-Dawley rat model assessed as reduction in body weight at 1 mg/kg, po qd for 28 days relative to vehicle control; type: functional; design: scale not given: the % may be the effect or the level left
Method in brief: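 Obese male SD rats on diet-induced obesity, 8/group, dosed orally once daily for 28 days with phosphate prodrug (0.03–3 mg/kg parent) in 14% propylene glycol/1% Tween/85% water; rimonabant 10 mg/kg control; pair-fed groups matched to 1 and 3 mg/kg intake; body weight and food measured daily, % change versus vehicle.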

[5] = AUC in cynomolgus monkey at 1 mg/kg, iv; type: ADME, organism-based, Macaca fascicularis; conditions: in vivo; method in brief: as §2
[6] = Volume of distribution at steady state in dog at 1 mg/kg, iv; type: ADME, organism-based, Canis lupus familiaris; conditions: in vivo, read-out: Vdss
Method in brief: (§3)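 Full PK in rat, dog and cynomolgus monkey. Oral arm: phosphate prodrug at 10 mg/kg parent-equivalent in Methocel:Tween80:water (0.5:0.1:99.4). Intravenous arm: parent at 1 mg/kg in PEG400:DMAC:water (70:5:25). n = 3 per species; individual Tmax values reported for dog and monkey.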

[7] = Clearance rat at 1 mg/kg, iv; type: ADME, organism-based; conditions: in vivo; method in brief: as §2
[8] = Volume of distribution at steady state in rat at 1 mg/kg, iv; type: ADME, organism-based; conditions: in vivo, read-out: Vdss; method in brief: as §3
[9] = Cardiotoxicity in anesthetized rabbit assessed as effect on heart rate; type: toxicity, tissue-based, Oryctolagus cuniculus; method in brief: as §1
[10] = Metabolic stability in mouse liver microsomes assessed as compound remaining at 3 uM measured after 10 min; type: ADME; conditions: read-out: Stability
Method in brief: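 Test compound at 3.0 µM incubated with liver microsomes for 10 minutes; read-out is percent of parent remaining.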

[11] = AUC in dog at 1 mg/kg, iv; type: ADME, organism-based, Canis lupus familiaris; conditions: in vivo; method in brief: as §2
[12] = Volume of distribution at steady state in cynomolgus monkey at 1 mg/kg, iv; type: ADME, organism-based, Macaca fascicularis; conditions: in vivo, read-out: Vdss; method in brief: as §3
[13] = Half life in cynomolgus monkey at 1 mg/kg, iv; type: ADME, organism-based, Macaca fascicularis; conditions: in vivo; method in brief: as §2

inhibition (Homo sapiens): 21% | clearance [3]: 6.9 mL/min/kg | solubility [4]: < 1 µg/mL | AUC [5]: 22.1 µM·h | Vd [6]: 7.2 L/kg | clearance [7]: 0.9 mL/min/kg | Vd [8]: 4.1 L/kg | remaining at 10 min, 3 µM [10]: 100% | AUC [11]: 5.2 µM·h | Vd [12]: 5.4 L/kg | half-life [13]: 37 h
SMILES: COc1cc(-n2cnc3cc(-c4ccc(Cl)cc4)sc3c2=O)ccc1OCC1(O)CC(F)(F)C1
Activity [1]: Non-Toxic | Activity [2]: Non-Toxic | Activity (Rattus norvegicus): 4.2% | Activity [9]: Non-Toxic
